Here are results for 61 compounds from PubChem BioAssay AID1385 (PCMD, 2008).

The whole screen tested about 200,000 compounds, of which about 170 (0.085%) were called active. The sample holds actives, similar compounds and a random draw of the others, so the mix is not that of the screen. Values without a mark were called inactive.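 The calls were made as follows: active = inhibition above 40% at the single screening dose; inactive = the rest.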

DNA repair protein RAD51 homolog 1 (Homo sapiens), sequence (Q06609 whole entry, looked up): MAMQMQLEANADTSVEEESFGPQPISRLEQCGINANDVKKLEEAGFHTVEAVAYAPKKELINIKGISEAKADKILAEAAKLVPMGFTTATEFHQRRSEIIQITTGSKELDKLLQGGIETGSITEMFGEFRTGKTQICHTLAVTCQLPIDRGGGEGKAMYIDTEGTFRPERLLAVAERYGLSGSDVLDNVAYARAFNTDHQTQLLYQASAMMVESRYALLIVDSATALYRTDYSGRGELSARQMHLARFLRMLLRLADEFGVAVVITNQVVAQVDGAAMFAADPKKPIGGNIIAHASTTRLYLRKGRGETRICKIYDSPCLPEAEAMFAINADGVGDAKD

The test addresses DNA repair protein RAD51 homolog 1 (Homo sapiens) (UniProt Q06609). Put plainly: blockers of RAD51-mediated homologous recombination – biochemical, fluorescence, primary screen (AID 1385).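 Also: 0% = DMSO control wells and 100% = blanks with heterologous ssDNA.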 The note with it: hRad51 DNA strand exchange, fluorescence dequenching; at 10 µM; stronger effect = higher value. The essentials: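 material = hRad51 filaments on single-stranded DNA | timing = filaments 15 min 37 °C, then compound 30 min | signal = FRET fluorescence dequenching, excitation 485 nm, emission 520 nm | benchmarks = control wells and blank wells on each plate | evaluation = percent inhibition relative to plate controls and blanks | compound = 10 µM final, single point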
Consider `Cn1nccc1NS(=O)(=O)c1ccc(F)cc1`, for which the inhibition (commonly the change of the read-out against control, counted positive when it falls) is -8.74%.

On to `CN1CCc2nc(SC(C(=O)O)c3ccccc3)c(C#N)c(-c3cccs3)c2C1` (stereo unspecified), for which the inhibition is -22.2%.

As for `COc1ccc(C(=O)O/N=C(\N)Cc2ccc(Cl)cc2Cl)cc1OC`, the inhibition is 1.56%.

Regarding `O=[N+]([O-])c1ccc(N/N=C/c2ccccc2)cc1`, the inhibition was -5.09%.

In the case of `CCC(CC)c1nnc(NS(=O)(=O)Cc2ccccc2)s1`, the inhibition was 84.4% (active).

Take `CC(=O)OCCOCn1cnn2c(=O)c(Br)c(C)nc12`: the inhibition is 1.73%.

As for `COc1ccc(CCn2ccc(O)c(Cc3ccc(Cl)cc3Cl)c2=O)cc1OC`, the inhibition was 43.6% (active).

Take `CSc1sc(C(=O)NNC(=O)c2ccc(Cl)cc2)c2c1C=CCC2`: the inhibition is -9.57%.

Turning to `NCC(=O)c1cccc2ccc[n+]([O-])c12`, the inhibition is -0.26%.

With `Nc1c(N(CCO)C(=O)C2CCCCC2)c(=O)[nH]c(=O)n1Cc1ccccc1`, the inhibition was -7.08%.

For `O=S(=O)(c1cccc(-c2nnc3n2CCCCC3)c1)N1CCOCC1`, the inhibition was 6.72%.

With `CCSC1=NCCN1S(=O)(=O)c1ccc(F)cc1`, the inhibition is -1.84%.

In the case of `CC1Cc2ccccc2N1CC(=O)Nc1ccc(S(N)(=O)=O)cc1` (stereo unspecified), the inhibition was -6.22%.

As to `CC(C)(C)c1cc(C(=O)NN)n(Cc2ccc(Cl)cc2Cl)n1`, the inhibition is 9.98%.

In the case of `COc1ccc(CCNC2=C(Cl)C(=O)N(Cc3ccccc3)C2=O)cc1OC`, the inhibition was 8.51%.

With `O=C(Nc1nc2ccc([N+](=O)[O-])cc2s1)c1ccncc1`, the inhibition was 6.33%.

As to `CCOC(=O)COc1nc(C)cc(C(F)(F)F)c1C#N`, the inhibition is -33.8%.

In the case of `Cc1ccc(C(=O)COc2cccc(NC(=O)c3ccco3)c2)cc1`, the inhibition was 89.3% (active).

With `Cc1ccc(-c2cc(C(=O)NN)n[nH]2)o1`, the inhibition was 8.49%.

As for `Cn1c2c(c(=O)n(C)c1=O)C(c1cccc(F)c1)C(C#N)=C(N)O2` (stereo unspecified), the inhibition was 1.62%.

For `Cc1cc(Nc2ccc(N3CCOCC3)cc2)c2cccc(C)c2n1`, the inhibition was 15.5%.

Regarding `CCCSc1ncccc1C(=O)O`, the inhibition is 14.8%.

As to `COc1ccc(OC)c(NC(=O)N[C@H](Cc2ccccc2)C(=O)NN)c1`, the inhibition was 19%.

In the case of `COC(=O)C1=C[C@@H](C(=O)OC)[C@@H]2C3=C(C(=O)[C@]2(C)NC(=O)c2ccccc2)[C@H](C)n2c(=O)n(C)c(=O)n2[C@@H]3C1`, the inhibition was -1.64%.

With `CN(C)CCCN(Cc1cc2cc3c(cc2[nH]c1=O)OCCO3)C(=O)NC1CCCCC1`, the inhibition is 0.9%.

With `COc1ccc(Cl)cc1S(=O)(=O)N1CCC(O)(c2ccc(Cl)cc2)CC1`, the inhibition was 10.6%.

As to `COc1ccc(CN(Cc2ccc(OC)cc2)C(=O)c2cccs2)cc1`, the inhibition was 2.36%.

For the compound `CSC1=NCCN1C(=O)c1ccc(S(=O)(=O)N2CCOCC2)cc1`, the inhibition was -4.11%.

Consider `S=C(NCCc1ccccc1)Nc1ccccc1`, for which the inhibition was 15.1%.

For the compound `COc1cccc(C(=O)Nc2ccc(NC(=O)c3ccco3)cn2)c1`, the inhibition was -3.19%.

Take `Cc1ccc(C(=O)NNC2=Nc3cc([N+](=O)[O-])ccc3OC2)cc1`: the inhibition is 3.01%.

Consider `COc1ccc(CCNC2=CC(=O)CC(C)(C)C2)cc1`, for which the inhibition is 3.57%.

Take `Cc1cc(=O)oc2c(C(=O)c3ccccc3)c(OCC(N)=O)ccc12`: the inhibition was -5.93%.

Regarding `Cc1cc(-c2nc(C)c(-c3nnc(SCC(=O)Nc4ccccc4)n3C)s2)no1`, the inhibition is -5%.

Turning to `CN(C)S(=O)(=O)c1ccc(C(=O)NCC(C)(C)N2CCOCC2)cc1`, the inhibition is -11.7%.

As for `Cc1cccn2c(CNCC(C)Oc3cccnc3)c(C(=O)N3CCOCC3)nc12` (stereo unspecified), the inhibition was -2.58%.

Regarding `C/C(CC(=O)NC(C)c1ccccc1)=N\NC(N)=S` (stereo unspecified), the inhibition is 21.4%.

On to `COc1ccc(Cn2c(O)c(/C=C3/C=CC=N3)c(=O)[nH]c2=O)cc1`, for which the inhibition is -6.92%.

Take `COc1ccc(NC(=O)CSc2ncnc3[nH]ncc23)cc1`: the inhibition is -5.26%.

Turning to `NC(=O)c1nnsc1-c1ccc(-c2snnc2C(N)=O)cc1`, the inhibition is -31.9%.

With `CNC(=O)c1csc(Cc2c(Cl)sc3ccc(Cl)cc23)n1`, the inhibition was 5.52%.

For `Cc1ccc(C)c2c1cc(C)c1nnc(SCC(=O)Nc3cccc(C(=O)O)c3)n12`, the inhibition was 3.44%.

As for `O=C(NNC(=O)c1csc(-c2cccnc2)n1)Nc1ccc(Cl)cc1`, the inhibition was -5.17%.

For the compound `O=C1/C(=C/c2coc3ccc(O)cc3c2=O)SC(=S)N1c1ccccc1`, the inhibition was -16.3%.

Turning to `Cn1c(=O)c(=O)n(C)c2cc(S(=O)(=O)NCCN3CCN(c4ccccc4F)CC3)ccc21`, the inhibition was 0.68%.

As for `Cc1nc2nc(SCC(=O)c3ccccc3)[nH]c2cc1Br`, the inhibition was -17.9%.

`COc1ccccc1Cn1c(CO)nc2ccccc21`: the inhibition is -28.4%.

With `CC1CN(c2nc(Nc3ccccc3)nc(N)c2[N+](=O)[O-])CC(C)O1` (stereo unspecified), the inhibition is -23.5%.

On to `COc1ccc(/C=N/n2nnnc2N)cc1OC`, for which the inhibition is -13.6%.

Take `O=C(N/N=C/c1ccco1)c1csc2c1CCCC2`: the inhibition was 7.09%.

Consider `Cc1onc(-c2c(Cl)cccc2Cl)c1C(=O)NNC(=O)c1c(-c2c(Cl)cccc2Cl)noc1C`, for which the inhibition was 9.44%.

As for `COC(=O)[C@H](CC(C)C)NC(=O)N1CCCCC1C` (stereo partly specified), the inhibition is -6.96%.

`CC12CN3CCN(CC(C3)/C1=N\NC(=O)c1ccccc1N)C2`: the inhibition was -2.47%.

Turning to `Nc1ccccc1SC(C[N+](=O)[O-])c1ccccc1` (stereo unspecified), the inhibition was 14.8%.

On to `Cc1c(CCC(=O)O)c(=O)oc2cc3occ(-c4ccccc4)c3cc12`, for which the inhibition is 3.32%.

For the compound `CCNC(=S)N1CCN(CCN=CC2=C(O)CC(C)(C)CC2=O)CC1`, the inhibition is 16.2%.

`CCCOc1ccc(Cl)cc1Nc1nc(NCCO)nc(N2CCCC2)n1`: the inhibition was 6.75%.

With `O=C(CCNc1n[nH]c(=O)[nH]c1=O)N/N=C\c1ccc(Br)cc1`, the inhibition is -0.51%.

In the case of `O=S(=O)(Cc1noc(-c2ccc(OC(F)(F)F)cc2)n1)c1ccc(F)cc1`, the inhibition was -2.58%.

In the case of `O=C(O)c1ccccc1C(=O)Nc1ccccc1[N+](=O)[O-]`, the inhibition was 10.6%.

`CC(NC(=O)C(=O)Nc1nccs1)c1ccccc1` (stereo unspecified): the inhibition is 2.32%.
